42 compounds from ChEMBL document CHEMBL4043244, “Diverse amide analogs of sulindac for cancer treatment and prevention” (Bioorg Med Chem Lett, 2017) can be followed below.

Assay [1] has as its system HT-29. As to the kind of experiment: Growth inhibition of human HT-29 cells after 72 hrs by CellTiter-Glo reagent based assay. It is filed as functional. The following applies: HT-29, 72 h. Summed up: (§1)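 Cancer cell lines (PC3 prostate, HT29 colorectal carcinoma, MDA-MB-231 breast) were screened by quantitative high-throughput screening in whole cells, and CC50 values were derived.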

Assay [2] deals with PC-3. In words: Growth inhibition of human PC3 cells after 72 hrs by CellTiter-Glo reagent based assay. It is filed as functional. The following applies: PC-3, 72 h. Summed up:
as §1

Assay [3] has as its system MDA-MB-231. As to the kind of experiment: Growth inhibition of human MDA-MB-231 cells after 72 hrs by CellTiter-Glo reagent based assay. The class given is functional. The following applies: MDA-MB-231, 72 h. Summed up: as §1
(In general: ATP-based viability assays read luminescence as a measure of living cells.)

The nature of assay [4]: Growth inhibition of mouse CPC300 cells after 72 hrs by CellTiter-Glo reagent based assay. The following applies: cpc300. It is filed as functional, cell-based.
Assay [5] relates to Raji. As to the kind of experiment: Growth inhibition of human Raji cells after 72 hrs by CellTiter-Glo reagent based assay. The class given is functional, cell-based. The following applies: Homo sapiens, Raji, 72 h; read-out: EC50.
Assay [6] deals with Jurkat E6.1. As to the kind of experiment: Growth inhibition of human Jurkat E6-1 cells after 72 hrs by CellTiter-Glo reagent based assay. The class given is functional, cell-based. The following applies: jurkat e6.1.
Assay [7] has as its system REH. In words: Growth inhibition of human REH cells after 72 hrs by CellTiter-Glo reagent based assay. It is filed as functional, cell-based. The following applies: reh.
Assay [8] deals with 697. As to the kind of experiment: Growth inhibition of human 697 cells after 72 hrs by CellTiter-Glo reagent based assay. The following applies: 697. It is filed as functional, cell-based.
Assay [9] has as its system BJ. As to the kind of experiment: Growth inhibition of human BJ cells after 72 hrs by CellTiter-Glo reagent based assay. The class given is cell-based. The method in brief:
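Normal human foreskin fibroblast (BJ) counter-screen for cytotoxicity, with drug tested at 10 μM.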

Usually CC50 stands for the concentration that lowers cell viability or growth by half. The EC50 is the concentration giving half of the maximal effect. For the compound `CSc1ccc(/C=C2/C(C)=C(CC(=O)N3CCN(CCCN(C)C)CC3)c3cc(F)ccc32)cc1`, the values for the CC50 in [1], in [2] and in assay [3] were 1.69 µM, 4.28 µM and 3.77 µM, respectively. In addition, the EC50 entry in assay [4] was “Not Active”; in assay [5], 76 µM; in assay [6] it was “Not Active”; in [7], “Not Active”; in assay [8], “Not Active”; in assay [9], above 7.57 µM.

In the case of `CC1=C(CC(=O)N(C)CCN(C)S(C)(=O)=O)c2cc(F)ccc2/C1=C\c1ccc([S+](C)[O-])cc1` (centres undefined), the CC50 in assay [1] is 12.4 µM; in assay [2] it was 42.6 µM; in assay [3] it was 12.5 µM.

`CSc1ccc(/C=C2/C(C)=C(CC(=O)NCCCN(C)C)c3cc(F)ccc32)cc1`: the CC50 in assay [1] is 2.46 µM; in assay [2] it was 6.99 µM; in assay [3], 5.18 µM.

With `CSc1ccc(/C=C2/C(C)=C(CC(=O)N(C)CCCN(C)C)c3cc(F)ccc32)cc1`, the CC50 in assay [1] amounted to 2.18 µM; in [2], 6.98 µM; in assay [3], 5.41 µM.

As for `CSc1ccc(/C=C2/C(C)=C(CC(=O)N3CCC[C@H]3CN3CCCC3)c3cc(F)ccc32)cc1`, the CC50 in assay [1] turned out to be 1.55 µM; in assay [2] it was 5.1 µM; in assay [3], 4.16 µM. Also, the EC50 entry was “Not Active” in assay [4]; 76 µM in assay [5]; “Not Active” in assay [6]; “Not Active” in [7]; “Not Active” in assay [8]; above 7.57 µM in assay [9].

On to `CSc1ccc(/C=C2/C(C)=C(CC(=O)N3CCC(N4CCCCC4)CC3)c3cc(F)ccc32)cc1`, for which the CC50 in assay [1] was 1.06 µM; in assay [2], 4.06 µM; in [3], 2.61 µM.

Turning to `CSc1ccc(/C=C2/C(C)=C(CC(=O)NCc3ccccn3)c3cc(F)ccc32)cc1`, the CC50 is 10.3 µM in [1], 13.6 µM in [2] and 13.7 µM in assay [3].

`CC1=C(CC(=O)NCc2ccccc2)c2cc(F)ccc2/C1=C\c1ccncc1` [CP-461 FREE BASE]: the CC50 came out at 2.14 µM in assay [1], 5.71 µM in assay [2] and 3.68 µM in assay [3].

`CC1=C(CC(=O)NCCN(C)C)c2cc(F)ccc2/C1=C\c1ccc(S(C)(=O)=O)cc1`: the values for the CC50 in assay [1], in assay [2] and in assay [3] were 12.7 µM, above 50 µM and 37.5 µM, respectively.

For the compound `CSc1ccc(/C=C2/C(C)=C(CC(=O)NCc3ccco3)c3cc(F)ccc32)cc1`, the CC50 in [1] worked out at 2.08 µM; in [2], 13 µM; in assay [3], 3.4 µM.

`COc1cc(/C=C2/C(C)=C(CC(=O)NCCC(C)C)c3cc(F)ccc32)cc(OC)c1OC`: the values for the CC50 in [1], in [2] and in [3] were 5.24 µM, 8.2 µM and 8.73 µM, respectively.

With `CSc1ccc(/C=C2/C(C)=C(CC(=O)N(C)CCN(C)S(=O)(=O)c3ccc4ccccc4c3)c3cc(F)ccc32)cc1`, the CC50 in assay [1] was 35.3 µM; in assay [2], above 50 µM; in [3], above 50 µM.

As for `CCNCCN(CC)C(=O)CC1=C(C)/C(=C/c2ccc(SC)cc2)c2ccc(F)cc21`, the figures for the CC50 in assay [1], in assay [2] and in assay [3] were 2.54 µM, 6.56 µM and 6.65 µM, respectively.

Regarding `CC1=C(CC(=O)NCc2ccccc2)c2cc(F)ccc2/C1=C\c1nc2ccccc2s1`, the half-maximal cytotoxic concentration (CC50) is 23.6 µM in [1], above 50 µM in assay [2] and 19.6 µM in assay [3].

For the compound `CSc1ccc(/C=C2/C(C)=C(CC(=O)NCc3cccs3)c3cc(F)ccc32)cc1`, the CC50 in assay [1] stood at 2.16 µM; in [2], 11 µM; in assay [3] it was 5.66 µM.

Take `CCN(CC)CCN(CC)C(=O)CC1=C(C)/C(=C/c2ccc(SC)cc2)c2ccc(F)cc21`: the CC50 turned out to be 1.83 µM in [1], 6.21 µM in assay [2] and 5.22 µM in [3].

`CSc1ccc(/C=C2/C(C)=C(CC(=O)NCCN3CCCCC3)c3cc(F)ccc32)cc1`: the figures for the CC50 in [1], in assay [2] and in [3] were 1.65 µM, 5.36 µM and 5.42 µM, respectively.

On to `CCN(CC)CCCNC(=O)CC1=C(C)/C(=C/c2ccc(SC)cc2)c2ccc(F)cc21`, for which the figures for the CC50 in assay [1], in [2] and in assay [3] were 1.53 µM, 4.33 µM and 3.19 µM, respectively. In addition, the EC50 entry in assay [4] was “Not Active”; in assay [5] it was 21 µM; in [6] it was “Not Active”; in [7] it was “Not Active”; in assay [8], “Not Active”; in assay [9], above 7.57 µM.

For `COc1cc(/C=C2/C(C)=C(CC(=O)NCCN3CCCC3)c3cc(F)ccc32)cc(OC)c1OC`, the CC50 in assay [1] turned out to be 13.4 µM; in [2], 46.5 µM; in assay [3], 41.1 µM.

Consider `CC1=C(CC(=O)N2CCC[C@H]2CN2CCCC2)c2cc(F)ccc2/C1=C\c1nc2ccccc2s1`, for which the CC50 in assay [1] stood at 1.58 µM; in assay [2] it was 4.25 µM; in assay [3], 3.61 µM.

`CCN1CCC[C@H]1CNC(=O)CC1=C(C)/C(=C/c2nc3ccccc3s2)c2ccc(F)cc21`: the CC50 was 1.66 µM in [1], 7.72 µM in assay [2] and 5.58 µM in assay [3].

`CSc1ccc(/C=C2/C(C)=C(CC(=O)NCc3cccnc3)c3cc(F)ccc32)cc1`: the CC50 in assay [1] stood at 4.83 µM; in assay [2], 18.5 µM; in assay [3], 7.36 µM.

With `CCN1CCC[C@H]1CNC(=O)CC1=C(C)/C(=C/c2ccc([S+](C)[O-])cc2)c2ccc(F)cc21` (some centres undefined), the CC50 in [1] was 19 µM; in assay [2], above 50 µM; in [3], above 50 µM.

In the case of `CSc1ccc(/C=C2/C(C)=C(CC(=O)N(C)CCN(C)S(C)(=O)=O)c3cc(F)ccc32)cc1`, the values for the CC50 in assay [1], in assay [2] and in [3] were 4.04 µM, 15.5 µM and 11.6 µM, respectively.

Take `CSc1ccc(/C=C2/C(C)=C(CC(=O)N(CCCNC(C)C)C(C)C)c3cc(F)ccc32)cc1`: the CC50 amounted to 2.3 µM in assay [1], 4.9 µM in [2] and 3.92 µM in assay [3].

For the compound `CNCCN(C)C(=O)CC1=C(C)/C(=C/c2ccc(SC)cc2)c2ccc(F)cc21`, the CC50 in [1] worked out at 2.8 µM; in [2], 6.75 µM; in [3], 5.84 µM.

Regarding `CC1=C(CC(=O)NCCCN(C)C)c2cc(F)ccc2/C1=C\c1ccc([S+](C)[O-])cc1` (centres undefined), the CC50 is 33.3 µM in [1], above 50 µM in assay [2] and above 50 µM in assay [3].

As for `CSc1ccc(/C=C2/C(C)=C(CC(=O)Nc3ccc(N(C)C)cc3)c3cc(F)ccc32)cc1`, the results for the CC50 in [1], in assay [2] and in assay [3] were above 50 µM, above 50 µM and 30.6 µM, respectively.

Consider `CC1=C(CC(=O)N(C)CCN(C)S(=O)(=O)c2ccc3ccccc3c2)c2cc(F)ccc2/C1=C\c1ccc([S+](C)[O-])cc1` (centres undefined), for which the values for the CC50 in [1], in assay [2] and in assay [3] were 6.35 µM, 7.52 µM and 32.1 µM, respectively.

Turning to `CCN(CC)CCN(C)C(=O)CC1=C(C)/C(=C/c2ccc([S+](C)[O-])cc2)c2ccc(F)cc21` (centres undefined), the cytotoxic concentration (CC50) was 24 µM in assay [1], above 50 µM in assay [2] and above 50 µM in [3].

`CNCCCN(C)C(=O)CC1=C(C)/C(=C/c2ccc(SC)cc2)c2ccc(F)cc21`: the CC50 in [1] stood at 2.9 µM; in [2], 7.65 µM; in [3], 7.66 µM.

With `CC1=C(CC(=O)N2CCC[C@H]2CN2CCCC2)c2cc(F)ccc2/C1=C\c1ccc([S+](C)[O-])cc1` (some centres undefined), the cytotoxic concentration (CC50) in assay [1] was 20.2 µM; in assay [2], above 50 µM; in assay [3], above 50 µM.

Regarding `CSc1ccc(/C=C2/C(C)=C(CC(=O)NCCN3CCCC3)c3cc(F)ccc32)cc1`, the CC50 turned out to be 1.81 µM in assay [1], 5.27 µM in assay [2] and 3.78 µM in [3].

For the compound `CSc1ccc(/C=C2/C(C)=C(CC(=O)NCCN3CCNCC3)c3cc(F)ccc32)cc1`, the CC50 in assay [1] turned out to be 2.98 µM; in assay [2], 6.66 µM; in [3], 7.66 µM.

As for `CC1=C(CC(=O)N2CCC(N3CCCCC3)CC2)c2cc(F)ccc2/C1=C\c1ccc([S+](C)[O-])cc1` (centres undefined), the CC50 in [1], in [2] and in [3] was above 50 µM in each case.

On to `CSc1ccc(/C=C2/C(C)=C(CC(=O)NCCC(C)C)c3cc(F)ccc32)cc1`, for which the 50% cytotoxic concentration (CC50) in [1], in [2] and in [3] was above 50 µM throughout.

With `CCN1CCC[C@H]1CNC(=O)CC1=C(C)/C(=C/c2ccc(SC)cc2)c2ccc(F)cc21`, the CC50 turned out to be 1.16 µM in assay [1], 4.64 µM in [2] and 3.72 µM in [3].

For the compound `COC(=O)[C@@H](C)NC(=O)CC1=C(C)/C(=C/c2ccc(SC)cc2)c2ccc(F)cc21`, the values for the CC50 in assay [1], in assay [2] and in [3] were 16.2 µM, 44.2 µM and 32 µM, respectively.

As for `CCNCCCN(CC)C(=O)CC1=C(C)/C(=C/c2ccc(SC)cc2)c2ccc(F)cc21`, the CC50 in assay [1] was 1.38 µM; in assay [2], 3.92 µM; in [3] it was 3.03 µM.

Consider `CSc1ccc(/C=C2/C(C)=C(CC(=O)NN3CCN(C)CC3)c3cc(F)ccc32)cc1`, for which the figures for the CC50 in assay [1], in assay [2] and in assay [3] were 1.64 µM, 4.45 µM and 4.1 µM, respectively.

As for `CC1=C(CC(=O)N(C)CCN(C)C(=O)[C@@H](N)C(C)C)c2cc(F)ccc2/C1=C\c1ccc([S+](C)[O-])cc1` (some centres undefined), the CC50 in assay [1] is 30.2 µM; in assay [2] it was above 50 µM; in assay [3], above 50 µM.

Take `CC1=C(CC(=O)N(C)CCN(C)S(=O)(=O)c2cccc3ccccc23)c2cc(F)ccc2/C1=C\c1ccc([S+](C)[O-])cc1` (centres undefined): the CC50 was found to be 3.99 µM in [1], 8.96 µM in assay [2] and 29.1 µM in assay [3].
